High-throughput results as filed in PubChem.
Compounds with a hit are over-represented: about 5.2% of the library has one in this group of screens.
M1 antag = antagonists of rat M1 muscarinic receptor | Muscarinic acetylcholine receptor M1 (Rattus norvegicus), P08482 | B-score at 10 µM | AID 628, 2007 | CHO-M1 cells, Fluo-4 calcium, ACh EC80 antagonist mode; stronger effect = lower value | hit rate 3.4% among 64,000;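 active = calcium fluorescence response, raw or row-and-column corrected B-score, differing from the plate sample mean either way at a set confidence level, mostly lower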
Target sequence (P08482 whole entry, looked up): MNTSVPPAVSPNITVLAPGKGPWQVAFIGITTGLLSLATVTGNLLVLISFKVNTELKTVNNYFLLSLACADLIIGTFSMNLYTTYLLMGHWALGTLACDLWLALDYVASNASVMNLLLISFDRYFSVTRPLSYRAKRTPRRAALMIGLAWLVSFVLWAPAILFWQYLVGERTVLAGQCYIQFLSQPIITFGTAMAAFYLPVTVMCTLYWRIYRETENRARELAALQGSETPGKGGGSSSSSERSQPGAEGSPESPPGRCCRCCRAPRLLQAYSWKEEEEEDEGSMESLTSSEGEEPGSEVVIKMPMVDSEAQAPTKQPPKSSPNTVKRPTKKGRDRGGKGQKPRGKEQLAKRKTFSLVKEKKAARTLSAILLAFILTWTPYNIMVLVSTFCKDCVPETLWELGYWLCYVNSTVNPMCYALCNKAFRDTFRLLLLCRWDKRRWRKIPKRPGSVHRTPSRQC
E coli WT exp = growth inhibitors of wild-type E. coli, primary screen, strain BW25113, expanded library, OD600. OD600 absorbance. growth inhibition, % at 100 µM. hit rate 0.15% among 98,000. AID 710, 2007;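 active = growth inhibition above about 50% at one test dose, limit read from the data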;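 also: growth measured after 20 h incubation at 37 °C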
AP complement = alternative complement pathway inhibitors, primary screen, biochemical, ELISA, human serum, orthogonally pooled compounds; LPS-coated ELISA, C3 deposition; tested in compound mixtures; hit rate 0.08% among 62,000; inhibition, % at 5 µM; AID 1235, 2008;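 active = inhibition above 30% in each of the two pooled mixtures holding the compound, so the lower value exceeds 30%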
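Test system: human serum complement alternative pathway, C3 deposition onto LPS / Medium: Mg2+-EGTA GVB++ buffer containing human serum at 1:15 dilution / Probe or stimulus: Plate-bound LPS / Times: 1 h at 37 °C / Signal: ELISA with HRP anti-human C3 antibody, TMB substrate, absorbance 450 nm / Measure: percent inhibition / Repeats: two pool placements per compound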
Ecoli tolC = growth inhibitors of E. coli tolC mutant, primary screen, strain BW25113 ΔtolC::kan, 384-well; OD615; growth inhibition, % at 10 µM (by protocol); hit rate 2.2% among 65,000;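 active = growth inhibition at or above a cutoff equal to the mean over every tested compound plus 3 SD, cut at about 60% in these data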;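 also: growth measured after 20 h incubation at 37 °C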
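test system = E. coli BW25113 ΔtolC::kan bacteria | medium = LB with kanamycin 50 µg/mL | signal = OD at 615 nm | schedule = 37 °C, 20 h exposure | evaluation = % inhibition of E. coli growth | compound dosing = one dose of 10 µM final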
M1 ag = M1 muscarinic receptor agonists, primary screen, CHO-M1 cells, Fluo-4 calcium, agonist mode. Muscarinic acetylcholine receptor M1. Fluo-4 calcium fluorescence; stronger effect = higher value. B-score at 10 µM. hit rate 3% among 64,000. AID 626, 2007;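 active = fluorescence rise, raw or as B-score row- and column-corrected plate score, outside the 99.7% band of its plate's samples, either direction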
WNV protease inh = inhibitors of WNV NS2B-NS3 protease, primary screen, biochemical, fluorogenic substrate; fluorogenic substrate Ex360/Em465; stronger effect = lower value; z-score (concentration not given with the values); hit rate 0.18% among 65,000; Genome polyprotein (West Nile virus), P06935; in the data active = z-score below about -3
M1 antag confirm = rat M1 muscarinic receptor antagonists, confirmation, CHO cells, Fluo-4 calcium, duplicate. hit rate 43% among 1,700. shares compounds with M1 antag. ACh EC80 antagonism; stronger effect = lower value. calcium response (max-min fluorescence) at 10 µM;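 active = calcium response below the same-plate mean of wells given acetylcholine alone at its 80%-effect dose, minus 3 SD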
mGluR4 antag = human mGluR4 response to M1 antagonist hits, M1 allosteric modulator project, cell-based, antagonist mode, secondary assay 1. shares compounds with M1 antag. CHO-mGluR4 calcium flux, Fluo-4 fluorescence, glutamate EC80; stronger effect = lower value. fluorescence response (max-min) at 10 µM. hit rate 0.9% among 1,700;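 active = fluorescence response below the plate's average for near-maximal glutamate wells, less 3 SD of those wells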;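 also: raw unnormalized fluorescence span taken in the window right after glutamate addition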
A number is an active result; n = inactive; x = not tested or not shown.

SMILES	M1 antag	E coli WT exp	AP complement	Ecoli tolC	M1 ag	WNV protease inh	M1 antag confirm	mGluR4 antag
COc1ccc(N=CC2=C(O)CC(C)(C)CC2=O)cc1	n	n	n	n	n	n	x	x
COc1ccc(NCc2nnc(SCC(=O)Nc3cc(C)cc(C)c3)o2)cc1	n	n	n	n	n	n	x	x
O=C(CCSc1nc(-c2ccco2)cc(C(F)(F)F)n1)N1CCN(c2ccccc2)CC1	-3.8	n	n	n	n	n	n	n
Cc1cccn2c(=O)c3cc(C(=O)NC(C)c4ccccc4)c(=N)n(CCCn4ccnc4)c3nc12 (stereo not given)	-2.9	x	n	n	n	n	317	n
Cn1c(C(=O)NCCCN2CCCCCC2)cc2c(=O)n(C)c3ccccc3c21	-3.16	n	n	n	n	n	511	n
COc1ccccc1/C=c1\sc2nc(-c3ccco3)nn2c1=O	n	n	n	n	n	n	x	x
CC(CCc1ccc(O)cc1)N(C)CCc1ccccc1 (stereo not given)	-3.1	n	n	n	n	n	404	n
CCC(=O)Nc1cc(Cl)ccc1N1CCN(C(=O)CC)CC1	-4.9	n	n	n	n	n	n	n
Cc1cc(NC(=O)C2COc3ccccc3O2)no1 (stereo not given)	n	n	n	n	n	n	x	x
COc1ccc(CN2C(=O)CCC2(C)C(=O)NC2CCCCCC2)cc1 (stereo not given)	n	n	n	n	n	n	x	x
COc1ccc(C(=O)Nc2ccc(NC(=O)c3cnccn3)cn2)cc1	x	n	x	x	x	x	x	x
CCN(CC)S(=O)(=O)c1ccc(F)c(C(=O)NCCC(C)C)c1	n	n	n	n	n	n	x	x
O=C(CSc1ccc2c(c1)OCCO2)Nc1ccc(Cl)cn1	-3.2	n	n	n	n	n	n	n
CN1CCc2c(c3c(n2C)CCN(C)[C@@H]3c2cccnc2)[C@H]1c1cccnc1	-3.05	n	n	n	n	n	n	n
CN1CCN(C(=O)c2cc3nc(-c4ccccc4)cc(-c4ccccc4)n3n2)CC1	x	n	x	x	x	x	x	x
COC(=O)C1=C(C)NC(=O)NC1c1cn(-c2ccccc2)nc1-c1cccs1 (stereo not given)	-2.7	n	n	n	n	n	n	n
CCn1c(=O)cc(SCC(=O)N2CCN(C3CCCCC3)CC2)c2ccccc21	-5.1	n	n	n	n	n	256	n
CCOC(=O)C1CCN(C(=O)COC(=O)COc2ccccc2OC)CC1	n	n	n	n	n	n	x	x
Cc1ccc2nsnc2c1S(=O)(=O)N1CCN(Cc2ccc3c(c2)OCO3)CC1	n	n	n	n	n	n	x	x
COc1ccc2nc(N3CCCCC3)c(C#N)cc2c1	n	n	n	n	n	n	x	x
CCOC(=O)c1[nH]c2ccc(OCC)cc2c1NC(=O)CN1CCN(c2ccccn2)CC1	-2.5	n	n	n	n	n	n	n
Cc1ccc2c(c1)NC(=O)C(CC(=O)Nc1ccc(CN3CCC(C)CC3)cc1)O2 (stereo not given)	-9.35	n	n	n	n	n	14.4	n
CCCC(C)C(=O)Nc1ccccc1C(=O)OCC (stereo not given)	x	n	x	x	x	x	x	x
CC1Cc2cc(/C(O)=C3/C(=O)C(=O)N(CC4CCCO4)C3c3ccco3)ccc2O1 (stereo not given)	n	n	n	n	n	n	x	x
CC(CN1CCCCC1)OC(=O)c1ccc2c(c1)OCO2 (stereo not given)	-2.7	n	n	n	n	n	n	n
SMILES	M1 antag	E coli WT exp	AP complement	Ecoli tolC	M1 ag	WNV protease inh	M1 antag confirm	mGluR4 antag
CCOC(=O)N1CCN(C(=O)c2oc3ccc(S(=O)(=O)N4CCCCC4)cc3c2C)CC1	n	n	n	n	n	n	x	x
Cn1c(=O)c2c(ncn2CC(O)CNc2ccc(Br)cc2)n(C)c1=O (stereo not given)	x	n	n	n	x	n	x	x
CCCCn1c(=N)n(CC(O)COc2ccccc2)c2ccccc21 (stereo not given)	-2.3	n	n	n	n	n	n	n
CCOC(=O)N1CCN(CC(O)COCC2=CCC3CC2C3(C)C)CC1 (stereo not given)	-6.3	n	n	n	n	n	456	n
CCCOC(=O)C1=C(C)NC2=C(C(=O)CCC2)C1c1ccc(N(C)C)cc1 (stereo not given)	-8.2	n	n	n	n	n	248	n
Cc1ccc2nc3c(cc(C(=O)NCc4ccccc4)c(=N)n3CCCn3ccnc3)c(=O)n2c1	-4.2	x	n	n	n	n	n	n
CSc1nnc(-c2cccs2)n1-c1ccccc1	n	n	n	n	n	n	x	x
CCOCCCNC(=O)C(NC(=O)CC1NC(=O)NC1=O)c1ccc(Cl)cc1 (stereo not given)	n	n	n	n	n	n	x	x
COc1ccc(N2CCN(c3ncnc4c3[nH]c3ccccc34)CC2)cc1	x	n	x	x	x	x	x	x
C/C(N)=C(/C#N)C(=O)CSc1nnnn1-c1ccc(C)cc1C	n	n	n	n	n	n	x	x
O=C(NCCc1csc(-c2ccc(C(F)(F)F)cc2)n1)c1cccs1	x	n	x	x	x	x	x	x
COc1ccccc1-c1noc(-c2ccccc2)n1	-17	n	n	n	n	n	506	n
CCn1cc(S(=O)(=O)CC(=O)Nc2ccc(OC)cc2)c2ccccc21	n	n	n	n	n	n	x	x
COc1ccc2c(c1)Sc1ccccc1N2CCN(C)C	-8.57	n	n	n	n	n	114	n
Cc1ccc(F)c(NC(=O)C2CCCCC2C(=O)O)c1 (stereo not given)	n	n	n	n	n	n	x	x
C=CCn1c(SCCN2CCCCC2)nc2c1c(=O)[nH]c(=O)n2C	-2.7	n	n	n	n	n	n	n
CN(C1CCCCC1)S(=O)(=O)c1ccc(-n2cnnn2)cc1	-2.1	n	n	n	n	n	n	n
CCCc1cc(NCC2CCCO2)n2c(nc3ccccc32)c1C#N (stereo not given)	x	n	x	x	x	x	x	x
C=CCc1ccccc1OCC(O)CN(C(C)C)C(C)C (stereo not given)	-2	n	n	n	n	n	382	n
Cc1cccc(Cn2c(Sc3nc(C)cs3)nc3c2c(=O)[nH]c(=O)n3C)c1	-7.1	n	n	n	n	n	524	n
CN1CCCN(C2C3CC4CC(C3)CC2C4)CC1 (stereo not given)	x	n	x	x	x	x	x	x
